Published values of several laboratories.
Each line is one published result; the experiments were not run side by side. pIC50: −log10 of the molar value.
UGT2B7: UDP-glucuronosyltransferase 2B7 (UGT2B7, Homo sapiens, UniProt P16662)

With `C=C1CCC2C(C)(CO)C(=O)CCC2(C)C1CCC1=CCOC1=O` (stereo not drawn) the inhibition was 94% (UGT2B7; enzyme activity, inhibitor; 100 µM).
For `CCOC(=O)CC1SC(=NN=Cc2ccc(OC)cc2)NC1=O` (stereo not drawn), the CC50 was 399 µM (LLC-MK2; cell growth or viability, MTT; 96 h, pH 7.2).
`C/C=C(/C)C(=O)O[C@@H]1[C@H](OC(C)=O)c2c(ccc3ccc(=O)oc23)OC1(C)C` gave a pIC50 of 4.35 (RD; cell growth or viability, WST-1).
`COc1cc(OC)cc(N(CCNC(C)C)c2ccc3ncc(-c4cnn(C)c4)nc3c2)c1` gave a Papp of 19.8 ×10⁻⁶ cm/s (LLC-PK1; Caco-2).
The CC50 of `CCOC(=O)CC1SC(=NN=Cc2cccc(Br)c2)NC1=O` (stereo not drawn) is reported as 446 µM (LLC-MK2; cell growth or viability, MTT; 96 h, pH 7.2).
`C=C1CC[C@@H]2[C@](C)(CO)[C@H](O)CC[C@@]2(C)[C@@H]1C/C=C1/C(=O)OC[C@H]1O` gave an inhibition of 94% (UGT2B7; enzyme activity, inhibitor; 100 µM, pH 7.4).
`C[C@H](O)c1cc(C(=O)N[C@@H](C)Cn2ccc(-c3ccc(C#N)c(Cl)c3)n2)n[nH]1` gave a pIC50 of < 4.00 (UGT2B7; enzyme activity, inhibitor; human, liver microsomes).
The CC50 of `CCOC(=O)CC1SC(=NN=Cc2ccc(O)c(OC)c2)NC1=O` (stereo not drawn) is reported as 545 µM (LLC-MK2; cell growth or viability, MTT; 96 h, pH 7.2).
With `CC1(C)CC[C@]2(C)CC[C@]3(C)[C@H]4CC=C5[C@@H](CC[C@H](O)C5(C)C)[C@]4(C)CC[C@@]3(C)[C@@H]2C1` the pIC50 was 4.10 (RD; cell growth or viability, WST-1).
`C[C@@H](Nc1cc(F)cc(F)c1)c1cc(C(=O)N(C)C)cc2c(=O)cc(N3CCOCC3)oc12` gave a Tmax of 1.53 h (human, plasma; oral, 30 mg, patients).
`CCOC(=O)CC1SC(=NN=Cc2ccccc2OC)NC1=O` (stereo not drawn) gave a CC50 of 539 µM (LLC-MK2; cell growth or viability, MTT; 96 h, pH 7.2).
The pIC50 of `CC(=O)O[C@@H]1c2c(ccc3ccc(=O)oc23)OC(C)(C)[C@@H]1OC(=O)C1(C)OC1C` (stereo partly drawn) is reported as 4.37 (RD; cell growth or viability, WST-1).
`CC(C)n1cc(C#N)c2cc(-n3cc(C(=O)O)cn3)ccc21` gave a Tmax of 2.7 h (human, plasma; oral, 200 mg, single dose, fasted, healthy volunteers).
With `CCOC(=O)CC1SC(=NN=Cc2ccccc2Cl)NC1=O` (stereo not drawn) the CC50 was 229 µM (LLC-MK2; cell growth or viability, MTT; 96 h, pH 7.2).
`COc1cccc(OC)c1-c1cc(C(=O)NC2(C(=O)O)C3CC4CC(C3)CC2C4)nn1-c1ccc(C(=O)N(C)CCCN(C)CCCN(C)C(=O)CN2CCN(CC(=O)[O-])CCN(CC(=O)[O-])CCN(CC(=O)[O-])CC2)cc1C(C)C.[177Lu+3]` (stereo not drawn) gave a tracer uptake of 3.1 %ID/g (HT-29; liver; intravenous, 4 h, tumour-bearing).
